Assay [1] can be described thus: Cytotoxicity against human Lu cells after 72 hrs by sulforhodamine B assay. It counts as functional, cell-based. The essentials:
(§1)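 Cells seeded at 5.0×10^4 cells/mL in 96-well plates, given compound in 10% DMSO (10 µL) for final 0–20 µg/mL, 72 h incubation; zero-day control plate 30 min at 37 °C. Fixed with cold 50% TCA 30 min at 4 °C, stained 0.4% sulforhodamine B in 1% acetic acid 30 min, dye solubilized in 10 mM Tris base pH 10, absorbance 515 nm.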
On the technique in general: In SRB staining, fixed cells bind dye roughly in proportion to their protein.

Assay [2] concerns the target T1, Ribosyldihydronicotinamide dehydrogenase [quinone] (Homo sapiens, UniProt P16083).
T1 sequence (P16083 whole entry): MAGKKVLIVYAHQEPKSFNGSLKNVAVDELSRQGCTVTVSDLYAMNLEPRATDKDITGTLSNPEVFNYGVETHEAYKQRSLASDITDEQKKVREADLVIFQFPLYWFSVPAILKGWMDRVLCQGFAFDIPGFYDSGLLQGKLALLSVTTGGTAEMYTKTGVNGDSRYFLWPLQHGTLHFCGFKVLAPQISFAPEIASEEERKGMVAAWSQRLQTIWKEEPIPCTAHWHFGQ
Description: Inhibition of human quinone reductase 2 expressed in Escherichia coli BL21(DE3) incubated at 23 degC by MTT assay. (In general: Formazan colour is commonly taken as a measure of viable cells.)

The subject of assay [3] is MCF7. Put plainly: Cytotoxicity against human MCF7 cells after 72 hrs by sulforhodamine B assay. It counts as functional, cell-based. The conditions noted are these: MCF7, 72 h. A digest of the protocol:
as §1

The target in assay [4] is T2, Aromatase (Homo sapiens, UniProt P11511).
T2 sequence (P11511 whole entry): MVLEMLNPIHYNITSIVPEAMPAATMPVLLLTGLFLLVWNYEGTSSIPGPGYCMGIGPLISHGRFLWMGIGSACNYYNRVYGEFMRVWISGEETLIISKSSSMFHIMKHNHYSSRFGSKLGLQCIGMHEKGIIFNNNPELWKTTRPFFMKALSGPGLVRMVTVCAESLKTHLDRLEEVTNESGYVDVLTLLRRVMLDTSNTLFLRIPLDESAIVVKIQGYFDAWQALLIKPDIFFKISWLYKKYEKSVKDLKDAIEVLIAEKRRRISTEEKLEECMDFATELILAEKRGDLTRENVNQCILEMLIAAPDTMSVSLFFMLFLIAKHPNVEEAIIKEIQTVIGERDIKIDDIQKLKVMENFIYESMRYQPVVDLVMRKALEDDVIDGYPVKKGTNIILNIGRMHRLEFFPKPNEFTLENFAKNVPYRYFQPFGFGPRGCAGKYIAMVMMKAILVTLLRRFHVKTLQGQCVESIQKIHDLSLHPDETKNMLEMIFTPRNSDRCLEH

Assay [5] can be described thus: Cytotoxicity against mouse Hepa-1c1c7 cells after 72 hrs by sulforhodamine B assay. It counts as functional, cell-based. Particulars: Hepa-1c1c7, 72 h. The essentials:
as §1

Assay [6] deals with LNCaP. Description: Cytotoxicity against human LNCAP cells after 72 hrs by sulforhodamine B assay. The format is functional, cell-based. A digest of the protocol:
as §1

Each structure is given as a SMILES string.

Results on 20 compounds are retold here after ChEMBL document CHEMBL1153344, “Synthesis of casimiroin and optimization of its quinone reductase 2 and aromatase inhibitory activities” (J Med Chem, 2009).

Broadly, the IC50 is the concentration that inhibits the measured activity by half. Read a high IC50 as lower potency.

In the case of `COc1cc(=O)n(C)c2c3c(ccc12)OCO3` [CASIMIROIN], the IC50 in assay [1] is above 85.8 µM; in assay [2], 54.1 µM; in assay [3], above 85.8 µM; in assay [4], 3.92 µM; in assay [5], above 85.8 µM; in assay [6], above 85.8 µM.
As for `COc1ccc2c(C)cc(=O)[nH]c2c1OC`, the IC50 in assay [1] is above 91.3 µM; in assay [2] it was 29.3 µM; in assay [3], above 91.3 µM; in assay [4] it was 31.5 µM; in assay [5] it was above 91.3 µM; in assay [6], above 91.3 µM.
With `COc1c(OC)c(OC)c2c(c(C)cc(=O)n2C)c1OC`, the IC50 is above 68.2 µM in assay [1]; above 500 µM in assay [2]; above 68.2 µM in assay [3]; 0.76 µM in assay [4]; above 68.2 µM in assay [5]; above 68.2 µM in assay [6].
As for `COc1cc2c(C)cc(=O)[nH]c2c(OC)c1OC`, the IC50 was above 80.3 µM in assay [1]; 10 µM in assay [2]; above 80.3 µM in assay [3]; 18.5 µM in assay [4]; above 80.3 µM in assay [5]; above 80.3 µM in assay [6].
Turning to `COc1cc(OC)c2c(c1)c(C)cc(=O)n2C`, the IC50 in assay [1] is above 85.8 µM; in assay [2], 1.9 µM; in assay [3], above 85.8 µM; in assay [4] it was 0.96 µM; in assay [5] it was above 85.8 µM; in assay [6], above 85.8 µM.
Regarding `COc1c(OC)c(OC)c2c(C)cc(=O)[nH]c2c1OC`, the IC50 in assay [1] was above 71.7 µM; in assay [2], above 500 µM; in assay [3], above 71.7 µM; in assay [4], 5.68 µM; in assay [5] it was above 71.7 µM; in assay [6], above 71.7 µM.
On to `COc1ccc(OC)c2c1c(C)cc(=O)n2C`, for which the IC50 is above 85.7 µM in assay [1]; 4.1 µM in assay [2]; above 85.7 µM in assay [3]; 0.96 µM in assay [4]; above 85.7 µM in assay [5]; above 85.7 µM in assay [6].
As for `Cc1cc(=O)[nH]c2c3c(ccc12)OCO3`, the IC50 was above 98.5 µM in assay [1]; 10.8 µM in assay [2]; above 98.5 µM in assay [3]; above 98.5 µM in assay [4]; above 98.5 µM in assay [5]; above 98.5 µM in assay [6].
`Cc1cc(=O)[nH]c2ccccc12`: the IC50 in assay [1] was above 126 µM; in assay [2], above 500 µM; in assay [3] it was above 126 µM; in assay [4], above 126 µM; in assay [5] it was above 126 µM; in assay [6], above 126 µM.
Regarding `COc1cc(OC)c2c(c(C)cc(=O)n2C)c1OC`, the IC50 in assay [1] is 68.5 µM; in assay [2], 10.8 µM; in assay [3] it was above 76 µM; in assay [4], 0.1 µM; in assay [5], 70.7 µM; in assay [6], above 76 µM.
For the compound `COc1cccc2c(C)cc(=O)n(C)c12`, the IC50 in assay [1] is above 98.5 µM; in assay [2], 5.8 µM; in assay [3] it was above 98.5 µM; in assay [4], 2.02 µM; in assay [5], above 98.5 µM; in assay [6] it was above 98.5 µM.
On to `COc1cc2c(C)cc(=O)n(C)c2c(OC)c1OC`, for which the IC50 in assay [1] is above 76 µM; in assay [2] it was 7 µM; in assay [3], above 76 µM; in assay [4], 2.72 µM; in assay [5] it was above 76 µM; in assay [6] it was above 76 µM.
Take `COc1ccc(OC)c2c(C)cc(=O)[nH]c12`: the IC50 in assay [1] is above 91.2 µM; in assay [2] it was 10.8 µM; in assay [3], above 91.2 µM; in assay [4], 26.8 µM; in assay [5], above 91.2 µM; in assay [6] it was above 91.2 µM.
On to `Cc1cc(=O)n(C)c2c1C(=O)C=CC2=O`, for which the IC50 in assay [1] is 49.2 µM; in assay [2], above 500 µM; in assay [3] it was 60.5 µM; in assay [4] it was above 98.4 µM; in assay [5], 54.1 µM; in assay [6], 58.1 µM.
With `COc1cc(OC)c2[nH]c(=O)cc(C)c2c1OC`, the IC50 in assay [1] was 35.3 µM; in assay [2] it was 6 µM; in assay [3], 43 µM; in assay [4], 14.8 µM; in assay [5], 34.5 µM; in assay [6], 45.8 µM.
For `Cc1cc(=O)n(C)c2c3c(ccc12)OCO3`, the IC50 was above 92.1 µM in assay [1]; 6.2 µM in assay [2]; above 92.1 µM in assay [3]; 1.25 µM in assay [4]; above 92.1 µM in assay [5]; above 92.1 µM in assay [6].
Regarding `COc1ccc2c(C)cc(=O)n(C)c2c1OC`, the IC50 was above 85.8 µM in assay [1]; 9.3 µM in assay [2]; above 85.8 µM in assay [3]; 5.76 µM in assay [4]; above 85.8 µM in assay [5]; above 85.8 µM in assay [6].
With `COc1cc(OC)c2[nH]c(=O)cc(C)c2c1`, the IC50 in assay [1] is above 91.3 µM; in assay [2], 8.8 µM; in assay [3], above 91.3 µM; in assay [4], above 91.3 µM; in assay [5] it was above 91.3 µM; in assay [6], above 91.3 µM.
For `Cc1cc(=O)n(C)c2ccccc12`, the IC50 in assay [1] is above 116 µM; in assay [2], 18.2 µM; in assay [3], above 116 µM; in assay [4], above 116 µM; in assay [5], above 116 µM; in assay [6] it was above 116 µM.
For `COc1cccc2c(C)cc(=O)[nH]c12`, the IC50 was above 106 µM in assay [1]; 24.1 µM in assay [2]; above 106 µM in assay [3]; above 106 µM in assay [4]; above 106 µM in assay [5]; above 106 µM in assay [6].
